Compound activity deposited in PubChem by Sanford-Burnham Center for Chemical Genomics.
APJ agonist = agonists of human APJ apelin receptor. AID 2520. actives 0.11% (n = 330,000). P35414. activation, % at 20 µM. CHO-K1 APJ PathHunter beta-arrestin, luminescence; 0% DMSO wells, 100% apelin;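 active means activation more than six SD over the plate average, tested at 20 µM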
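Assay system – PathHunter CHO-K1 APJ (AGTRL-1) beta-arrestin reporter cells · Compound – one dose, 20 µM compound, 1% DMSO · Timing – compound 90 min 25 °C, reagent 1 h · Measured by – luminescence from split beta-galactosidase complementation, Galacton Star/Emerald II substrate · Measure – beta-arrestin recruitment to APJ as agonist activity, luminescent signal · Benchmarks – DMSO vs Apelin-13 10 nM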
CXCR6 block = CXCR6 (human) receptor inhibition. O00574. CHO-K1 PathHunter CXCR6 beta-arrestin, luminescence. inhibition, % at 20 µM. actives 0.36% (n = 360,000). AID 602244; in the data active means inhibition above about 34%, passing the limit was not always enough;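 further: antagonist mode with CXCL16 agonist at 10 nM final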
APJ antag = APJ receptor antagonism. P35414. CHO-K1 APJ beta-arrestin complementation, luminescence. inhibition, % at 20 µM. actives 0.32% (n = 330,000). AID 2521;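 active means inhibition above about 40% at 20 µM, limit read from the data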;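 further: cells challenged with 10 nM apelin-13 agonist together with compound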
CCR6 antagonist = blocks CCL20-driven beta-arrestin recruitment at human CCR6; P51684; CHO-K1 CCR6 PathHunter beta-arrestin, luminescence, CCL20-stimulated; inhibition, % at 20 µM; actives 0.49% (n = 340,000); AID 493098;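 active means compounds whose inhibition of the agonist-driven luminescence signal at 20 µM reaches about 50%, limit read from the data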;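 further: cells stimulated with CCL20 at 14 nM final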
Target sequence (P51684 whole entry, looked up): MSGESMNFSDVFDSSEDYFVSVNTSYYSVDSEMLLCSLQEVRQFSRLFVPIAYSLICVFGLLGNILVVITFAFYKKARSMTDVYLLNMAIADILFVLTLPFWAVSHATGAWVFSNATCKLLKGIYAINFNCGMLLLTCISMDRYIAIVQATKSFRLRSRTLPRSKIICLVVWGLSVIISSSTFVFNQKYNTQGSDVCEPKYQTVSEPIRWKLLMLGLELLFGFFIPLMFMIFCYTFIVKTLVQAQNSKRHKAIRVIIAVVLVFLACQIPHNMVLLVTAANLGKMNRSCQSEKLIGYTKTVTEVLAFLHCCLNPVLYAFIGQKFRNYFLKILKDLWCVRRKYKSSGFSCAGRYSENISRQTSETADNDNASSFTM
EBI2 antag = antagonists of human EBI2 receptor; P32249; actives 0.81% (n = 360,000); inhibition, % at 5 µM; EBI2 beta-arrestin recruitment, luminescence, 7a,25-OHC stimulated; in the data active means inhibition above about 38%;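 further: enzyme fragment complementation signal reports receptor beta-arrestin coupling in cells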
EBI2 antag conf = EBI2 (human) antagonism, single concentration confirmation; shares compounds with EBI2 antag; EBI2 beta-arrestin luminescence, 7a,25-OHC antagonism; inhibition, % at 5 µM; actives 29% (n = 2,400); AID 651997;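 active means inhibition of at least 50%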
EBI2 ag = counter-screen for EBI2 antagonists: EBI2 agonist activity | shares compounds with EBI2 antag | EBI2-expressing cells, agonist mode, luminescence, 60 min; 0% vehicle, 100% 7α,25-dihydroxycholesterol control | activation, % at 5 µM | 2,400 tested, under 10 active;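 active means activation of at least 50%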
bGal cs = beta-galactosidase inhibition counter-screen; shares compounds with EBI2 antag; purified beta-galactosidase, luminescent Galacton Star, 15 min; inhibition, % at 5 µM; actives 1% (n = 2,400); AID 652176;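 active means replicate-average signal at least 3 plate SD below neutral wells, shown as high inhibition, flagging enzyme-inhibiting false positives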;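 further: higher means stronger loss of beta-gal luminescence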
Hits are given with their value; 0 = inactive; - = not tested or not shown. Only some compounds are listed: those with a hit (about 1.5% of all), similar ones and a draw of the others.

SMILES	APJ agonist	CXCR6 block	APJ antag	CCR6 antagonist	EBI2 antag	EBI2 antag conf	EBI2 ag	bGal cs
COc1ccc(S(=O)(=O)N(C)C[C@@H]2Oc3cc(Br)ccc3S(=O)(=O)N([C@H](C)CO)C[C@@H]2C)cc1	-	0	-	-	0	-	-	-
CS(=O)(=O)N(CC(=O)N1CCN(c2ccccc2F)CC1)c1cc(C(F)(F)F)ccc1Cl	0	0	0	0	65	0	0	0
CCc1nc2c(OCC3CCCCC3)cccn2c1N(C)C(=O)c1ccccc1F	-	0	-	-	0	-	-	-
C(=C\c1ccccc1)/CN1CCN(C(c2ccccc2)c2nnnn2-c2ccc3c(c2)OCCO3)CC1 (configuration not stated)	-	0	-	-	51	0	0	0
CC1(C(=O)NCc2cccc3ccccc23)CCN1C(=O)Cc1ccc(-c2ccccc2)cc1 (configuration not stated)	-	0	-	-	0	-	-	-
CCc1cc(-c2nnn(-c3cc(C(C)C)ccc3C)c2CC)ccc1-c1cn(CCc2c[nH]c3ccccc23)nn1	-	0	-	-	0	-	-	-
COc1ccc(CCNc2ccncn2)cc1	0	0	0	0	0	-	-	-
CCC(C)(C)C(=O)Nc1cc([N+](=O)[O-])ccc1Cl	0	0	0	0	0	-	-	-
Cc1ccc(-c2nc3sc(C(N)=O)c(N)c3c3c2CCCC3)cc1	0	0	0	0	0	-	-	-
Cn1c(=O)c2cc(NC(=S)NC3CCCCC3)ccc2n1Cc1ccc(Cl)cc1	-	0	-	-	0	-	-	-
CC(C)c1nc(C#N)c(NCCCn2ccnc2)o1	0	0	0	0	0	-	-	-
COc1ccc(OCC(=O)N2CCN(c3nnc(-c4ccc(C)cc4)c4ccccc34)CC2)cc1	0	0	0	0	96	83	0	0
O=C(CNC(=S)NC(=O)c1ccc(F)cc1)c1ccccc1	0	0	0	0	0	-	-	-
CCOC(=O)C1CCN(C(=O)c2cc3cc(F)ccc3[nH]2)CC1	0	0	0	0	62	0	0	0
O=C(c1ccc(-c2ccccc2)cc1)N1CCN(c2ccc3c(c2)C2CC3CCN2C(=O)OCc2ccccc2)CC1 (configuration not stated)	-	0	-	-	54	0	0	0
O=S1(=O)N[C@H](Cc2ccccc2)COc2cccc(N3CCSCC3)c21	-	0	-	-	0	-	-	-
Cc1ccc(S(=O)(=O)N2[C@H](CC(=O)c3ccc(Cl)c(Cl)c3)OC[C@@H]2C(C)C)cc1	-	-	-	-	0	-	-	-
O=C(NNc1c2ccccc2nc2ccccc12)c1ccccc1O	0	0	0	0	0	-	-	-
CC(C)C[C@@H](CN1CCC[C@H]1CN1C(=O)C(=O)NC[C@@H]1Cc1ccccc1)N1C[C@H](Cc2ccccc2)N(CC2CCCCCC2)C(=O)C1=O	-	0	-	-	0	-	-	-
CCn1c(-c2ccccc2Cl)nn(CC(=O)NCCc2ccccc2)c1=S	0	0	0	0	56.6	0	0	0
COc1ccc(C(=O)CCNc2ccc(F)cc2)cc1	0	0	0	0	0	-	-	-
CC(C)(C)n1nnnc1C(c1cc2ccccc2o1)N1CCCCC1 (configuration not stated)	-	0	-	-	0	-	-	-
O=C(Nc1ccc(Oc2ccccc2)nc1)C1CCCCN1Cc1ccc(OCCO)cc1 (configuration not stated)	0	0	0	0	66	0	0	0
CN(C)CCN1CCN(C2CN(Cc3cn(Cc4ccccc4)nn3)S(=O)(=O)C2)CC1 (configuration not stated)	-	0	-	-	0	-	-	-
O=C(NCc1ccccc1)c1ccc(CS(=O)Cc2ccc(Cl)cc2)o1 (configuration not stated)	0	0	0	0	0	-	-	-
SMILES	APJ agonist	CXCR6 block	APJ antag	CCR6 antagonist	EBI2 antag	EBI2 antag conf	EBI2 ag	bGal cs
O=[N+]([O-])c1ccc(N/N=C/c2cn(-c3ccccc3)nc2-c2ccccc2)cc1	0	0	0	0	44	0	0	0
Cc1ccc(C(=O)NCCOc2ccc(Cl)cc2)cc1	0	0	0	0	51	0	0	0
COc1cc(OC)c(/C=C2\C(=O)Nc3ccccc32)c(OC)c1	0	-	0	0	-	-	-	-
COc1ccc(-n2nnnc2C(c2cccs2)N2CCN(C/C=C/c3ccccc3)CC2)cc1 (configuration not stated)	-	0	-	-	0	-	-	-
O=C(NC(c1ccc(F)cc1)c1ccc2ccccc2n1)C1CCN(CCOc2ccc(Cl)cc2Cl)CC1 (configuration not stated)	-	0	-	-	64	0	0	0
Cc1ccc(C)c(N2CCN(C(=O)c3ccc(N4CCCC4=O)cc3)CC2)c1	0	0	0	0	48	0	0	0
Cc1ccc(S(=O)(=O)N2C3CCCCC3O[C@H]2CC(=O)OCc2ccccc2)cc1 (some centres not stated)	-	-	-	-	0	-	-	-
CN(c1ccc(C(=O)Nc2ccc(Cl)cn2)cc1)S(=O)(=O)c1ccccc1	0	0	0	0	50	56	0	0
CC(=O)c1cccc(CN2CCCCC2C(=O)Nc2ccc(Oc3ccccc3)nc2)c1 (configuration not stated)	0	0	0	0	71	0	0	0
FC(F)(F)c1cc(Cl)c2nc(-c3ccco3)c(Cc3ccccc3C(F)(F)F)n2c1	-	0	-	-	0	-	-	-
Cc1ccc(SCc2ccc(C(=O)N3CCCC3)cc2)cc1	0	0	0	0	0	-	-	-
COc1ccc(CN2C[C@@H](CO)O[C@@H](n3cnc4c(N(C)C)ncnc43)C2)cc1	-	0	-	-	0	-	-	-
CCCc1cc(C(=O)N2CCN(c3ccccc3C)CC2)cs1	0	0	0	0	63	0	0	0
COc1cc(C(=O)N2CCN(C(=O)c3cc(-c4ccc(Br)cc4)n[nH]3)CC2)cc(OC)c1OC	0	0	0	0	52	0	0	0
COc1cc(OC)cc(C(=O)N2CCC(C(=O)c3ccc(F)cc3)CC2)c1	0	0	0	0	0	-	-	-
CCOC(=O)C1(Cc2cccc(OC)c2)CCCN(Cc2cnn(C)c2)C1 (configuration not stated)	0	0	0	0	0	-	-	-
FC(F)(F)Oc1ccccc1C(c1nnnn1C1CCCC1)N1CCN(C/C=C/c2ccccc2)CC1 (configuration not stated)	-	0	-	-	64	0	0	0
COc1ccc([C@H]2CC(=O)C=C(c3cccc(OC)c3)C2)cc1	0	0	0	0	0	-	-	-
Cn1c2ccc(F)cc2c2nnc(SCCN3CCOCC3)nc21	0	0	0	0	0	-	-	-
Brc1ccc(OCc2nnnn2-c2ccccc2)cc1	0	0	0	0	80	64	0	0
